PMC4869561 (Inflammatory Bowel Diseases, 2016)
In brackets after ≈: the same amount, converted by molar mass. Entries after “also recorded” stand apart in the source; their conditions may differ. Like-named read-outs stand apart in the source and are kept apart here.

Tests used:
LPS-stimulated PBMCs = experiment: LPS stimulation of PBMCs, IL-8 release; type: cell-based, human; conditions: for inhibition: Homo sapiens, PBMC, read-out: maximum inhibition of IL-8 release
Procedure, shortened: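 Healthy-donor PBMCs (Lymphoprep) at 1 × 10^6 cells/mL in RPMI 1640 with 10% heat-inactivated FBS and 25 mM HEPES. Preincubated 2 h at 37°C, 5% CO2 with test compound 0.1–1000 ng/mL or DMSO 0.5% v/v. LPS 1 ng/mL then added for 24 h. Supernatant IL-8 measured by ELISA. At least 3 independent experiments.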

[1] = tested on: LPS-stimulated primary human macrophages; experiment: LPS activation of monocyte-derived macrophages, IL-8 and TNF-α release; type: cell-based; conditions: for inhibition of IL-8 release / inhibition of TNF-α release: LPS-stimulated macrophages, up to maximum tested 250 ng/mL; for inhibition: Homo sapiens, Macrophage
Procedure, shortened: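 CD14+ cells taken from human PBMCs by magnetic positive selection. Differentiated 12–14 days in RPMI with 10% FBS and GM-CSF 100 ng/mL. Plated at 2 × 10^5 cells/mL and equilibrated for 2 h. Pretreated 2 h with test compound or DMSO 0.5% v/v, then stimulated with LPS 10 ng/mL for 24 h. Supernatant IL-8 and TNF-α measured by ELISA.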

[2] = tested on: anti-CD3/anti-CD28-stimulated PBMCs; experiment: CD3/CD28 stimulation of PBMCs, IL-2 and IFN-γ release; type: cell-based, human; conditions: for efficacy of inhibition of IFN-γ release / efficacy of inhibition of IL-2 release: anti-CD3/anti-CD28-stimulated PBMCs
HT29 cells = experiment: IL-1β-stimulated IL-8 production by HT29 cells; type: cell-based, human; conditions: for maximum inhibition of IL-8 secretion, compound alone: IL-1β-stimulated HT29, 0.1-1000 ng/mL, maximum at 1000 ng/mL; for inhibitory effect on IL-8 secretion at 100 ng/mL: IL-1β-stimulated HT29, compound alone
[3] = Propidium iodide flow cytometry cell viability assay; type: cell-based; conditions: concentrations tested in the cellular assays, data not shown
[4] = tested on: myofibroblasts isolated from inflamed UC mucosa; experiment: TNF-α-stimulated IL-6 and IL-8 release by UC myofibroblasts; type: cell-based, human; conditions: for IC50: 24 h; for maximum inhibition (efficacy) of IL-6 release / maximum inhibition (efficacy) of IL-8 release: UC myofibroblasts, TNF-α-stimulated, 0.01-10 μg/mL
Procedure, shortened: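 Myofibroblasts grown from explants of inflamed resected UC mucosa in DMEM with 20% FBS and antibiotics, passaged with trypsin-EDTA and used at passage ≥4. Seeded at 5 × 10^4/well and cultured overnight. Stimulated with TNF-α 20 ng/mL plus DMSO 0.5% v/v or test compound (0.000001–1 or 0.01–10 μg/mL). After 24 h, IL-6 and IL-8 measured by ELISA as percent inhibition versus TNF-α + DMSO; at least 3 independent experiments.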

[5] = tested on: inflamed colonic biopsies from patients with UC; experiment: Organ culture of inflamed colonic UC biopsies, cytokine release; type: cell-based, human; conditions: 24 h; for inhibition at 1 µg/mL: Homo sapiens
Procedure, shortened: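 Inflamed colonic UC biopsies cultured one per well in serum-free HL-1 medium with penicillin/streptomycin at 37°C, 5% CO2. Treated with DMSO 0.5% v/v, test compounds at 1 μg/mL, the three selective inhibitors combined, or one compound at 0.001–1 μg/mL. After 24 h, supernatant IL-1β, IL-6 and IL-8 measured by ELISA. Results given as mean percent inhibition versus DMSO; at least 3 independent experiments.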

[6] = tested on: patients with active Crohn's disease; conditions: cited from earlier work
[7] = tested on: mouse acetic acid-induced colitis; conditions: mouse acetic acid-induced colitis model; cited from earlier work
[8] = tested on: rheumatoid arthritis patients; conditions: phase III trial; cited from earlier work
patients with UC = conditions: oral, clinical trial; cited from earlier work
[9] = Homo sapiens, read-out: IL-6 (IC50 Value)
[10] = Homo sapiens, read-out: IL-8 (IC50 Value)
[11] = read-out: inhibition of IL-1β release
[12] = read-out: inhibition of IL-6 release
[13] = read-out: inhibition of IL-8 release
[14] = read-out: inhibition of TNF-α release

Structure (SMILES)	inhibition (LPS-stimulated PBMCs)	inhibition of IL-8 release [1]	inhibition of TNF-α release [1]	efficacy of inhibition of IFN-γ release [2]	maximum inhibition of IL-8 secretion, compound alone (HT29 cells)	IC50 [4, 9]	IC50 [4, 10]	inhibition at 1 µg/mL [5, 11]	inhibition at 1 µg/mL [5, 12]	inhibition at 1 µg/mL [5, 13]	efficacy of inhibition of IL-2 release [2]	inhibitory effect on IL-8 secretion at 100 ng/mL (HT29 cells)	maximum inhibition (efficacy) of IL-6 release [4]	maximum inhibition (efficacy) of IL-8 release [4]	inhibition [1, 13]	inhibition [1, 14]	other results
C#Cc1cc(Nc2nccc(Oc3ccc(NC(=O)Nc4cc(C(C)(C)C)nn4-c4ccc(C)cc4)c4ccccc34)n2)cc(C(=O)NCCOCCOCCOC)c1 [TOP1210, 3-((4-((4-(3-(3-(tert-butyl)-1-(p-tolyl)-1H-pyrazol-5-yl)ureido)naphthalen-1 yl)oxy)pyrimidin-2-yl)amino)-5-ethynyl-N-(2-(2-(2-methoxyethoxy)ethoxy)ethyl)benzamide]	100%	maximal inhibition	maximal inhibition	maximal inhibition	maximal efficacy	0.0022 µg/mL (≈ 0.00276 µM)	0.0021 µg/mL (≈ 0.00264 µM)	80 to 90%	80 to 90%	80 to 90%							potency weaker than dasatinib, IL-2 release ([2]; ratio vs dasatinib): approximately 15 fold; potency weaker as inhibitor of IL-2 release compared with IFN-γ release ([2]; same compound, IL-2 vs IFN-γ): 18 fold; cell viability (propidium iodide, flow cytometry) [3]: not to effect cell viability
COc1ccc(-c2cc3nccn3c(Nc3ncccc3C(N)=O)n2)cc1OC [BAY-61-3606]		less than 50%	less than 50%	maximal efficacy	17%						weaker inhibition	Neither dasatinib nor BAY-61-3606 had any significant inhibitory effect	over 90%	over 90%			potency weaker than TOP1210, IL-8 release (LPS-stimulated PBMCs; LPS-stimulated PBMCs, ratio of IC50 values): ~300 fold; maximum inhibition of IL-8 release (LPS-stimulated PBMCs; LPS-stimulated PBMCs, up to maximum tested 1 μg/mL): 83%; efficacy of inhibition of IFN-γ release ([2]; listed as BAY61-3606): weaker inhibition; potency weaker than TOP1210, IFN-γ release ([2]; ratio of IC50 values): 120 fold
Cc1ccc(-n2nc(C(C)(C)C)cc2NC(=O)Nc2ccc(OCCN3CCOCC3)c3ccccc23)cc1 [BIRB-796]	< 50%			inactive; also recorded: little-to-no effect		> 1 µg/mL	> 1 µg/mL	50 to 65%	50 to 65%	50 to 65%	little-to-no effect		70%	70%	< 50%	< 50%	serum C-reactive protein ([6]; after 1 week): dose-dependent decrease; clinical efficacy endpoints compared to placebo ([6]; any time point): no clinical efficacy endpoints were reached
Cc1nc(Nc2ncc(C(=O)Nc3c(C)cccc3Cl)s2)cc(N2CCN(CCO)CC2)n1 [Dasatinib]	< 50%					> 1 µg/mL	> 1 µg/mL					Neither dasatinib nor BAY-61-3606 had any significant inhibitory effect			< 50%	87%	inhibition at 10 µg/mL ([4]; Homo sapiens, read-out: inhibition of IL-8 release): ~70%; inhibition of IL-1β release ([5]; inflamed UC biopsies, 1 μg/mL): did not have any significant effect; inhibition of IL-6 release ([5]; inflamed UC biopsies, 1 μg/mL): did not have any significant effect; inhibition of IL-8 release ([5]; inflamed UC biopsies, 1 μg/mL): did not have any significant effect
COc1cc(Nc2ncc(F)c(Nc3ccc4c(n3)N(COP(=O)(O)O)C(=O)C(C)(C)O4)n2)cc(OC)c1OC [fostamatinib]																	mucosal damage [7]: decrease mucosal damage; efficacy in rheumatoid arthritis [8]: limited efficacy
C[C@@H]1CCN(C(=O)CC#N)C[C@@H]1N(C)c1ncnc2[nH]ccc12 [tofacitinib]																	efficacy in UC (patients with UC): effective
